Consider 25 molecules from ChEMBL document CHEMBL1629447, “Antitumor agents 286. Design, synthesis, and structure-activity relationships of 3'R,4'R-disubstituted-2',2'-dimethyldihydropyrano[2,3-f]chromone (DSP) analogues as potent chemosensitizers to overcome multidrug resistance” (2010).

≈ marks a conversion by molar mass, not a printed value. Calls of active or inactive are those of the source. The rule behind the calls is not given here.

The subject of assay [1] is KBVIN. Put plainly: Inhibition of Pgp-mediated multidrug resistance in human KBVIN cells assessed as chemosensitization activity measured by increase in vincristine-induced cytotoxicity at 1 ug/mL by SRB assay relative to untreated control. Format: cell-based. On the technique in general: Sulforhodamine B stains cellular protein and so reports cell mass.
Assay [2] in a line: Cytotoxicity in human KBVIN cells by SRB assay. The assay is classed as functional. The gist of the method: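 Cellular protein read by sulforhodamine B staining, absorbance 562 nm. GI50 is the concentration giving 50% lower absorbance than untreated cells, taken from replicate dose-response curves.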
The subject of assay [3] is KBVIN. Put plainly: Inhibition of Pgp in human KBVIN cells assessed as facilitation of in calcein-AM accumulation by […]. Format: cell-based. The gist of the method:
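KB-Vin (MDR) cells, 10,000 per well, adhered one day in medium with 5% FBS. Pre-exposed to test compound at several concentrations for 30 min at 37 °C, then given fresh medium with 1 μM calcein-AM plus compound for 30 min at 37 °C. Washed with cold PBS in low light, lysed in 20 mM Tris-HCl, fluorescence read Ex 494/Em 517 nm. Verapamil as inhibitor control; two or more independent experiments.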

One may read the GI50 as the concentration giving 50% growth inhibition. Read a low GI50 as greater sensitivity of the cells.

As for `CCc1cc(=O)c2ccc3c(c2o1)[C@@H](OCc1ccccc1)[C@@H](OCc1ccccc1)C(C)(C)O3`, in assay [1], the fold change (FC) was determined as 40.7. In addition, the GI50 in assay [2] was > 15.7 µg/mL.
The corresponding values for `CCc1cc(=O)c2ccc3c(c2o1)[C@@H](OC(=O)c1ccccc1C(F)(F)F)[C@@H](OC(=O)c1ccccc1C(F)(F)F)C(C)(C)O3` are < 12.2 and > 31.5 µg/mL.
Turning to `CCc1cc(=O)c2ccc3c(c2o1)[C@@H](OC(=O)Cc1ccccc1)[C@@H](OC(=O)Cc1ccccc1)C(C)(C)O3`, the fold change (FC) in assay [1] was determined as 81.3. In assay [2], this molecule returned a GI50 of 8.33 µg/mL (≈ 15.8 µM).
The corresponding values for `CCCCN(CCCC)C(=O)O[C@@H]1c2c(ccc3c(=O)cc(CC)oc23)OC(C)(C)[C@@H]1OC(=O)N(CCCC)CCCC` are < 12.2 and > 20 µg/mL.
The corresponding values for `CCc1cc(=O)c2ccc3c(c2o1)[C@@H](OC(=O)N(CC)CC)[C@@H](OC(=O)N(CC)CC)C(C)(C)O3` are 116 and > 20 µg/mL.
The corresponding values for `CCc1cc(=O)c2ccc3c(c2o1)[C@@H](OC(=O)c1ccc(C)cc1)[C@@H](OC(=O)c1ccc(C)cc1)C(C)(C)O3` are 349 and 20.6 µg/mL (≈ 39.1 µM).
Take `CCc1cc(=O)c2ccc3c(c2o1)[C@@H](OC(=O)N(C)C)[C@@H](OC(=O)N(C)C)C(C)(C)O3`: the fold change (FC) in assay [1] was < 12.2. Further, the GI50 in assay [2] was > 20 µg/mL.
Take `CCc1cc(=O)c2ccc3c(c2o1)[C@@H](OC(=O)c1ccc(C#N)cc1)[C@@H](OC(=O)c1ccc(C#N)cc1)C(C)(C)O3`: in assay [1], the fold change (FC) came out at 188. Moreover, the GI50 in assay [2] is > 5.5 µg/mL. In addition, the inhibition result in assay [3] is “Active”.
The corresponding values for `CCc1cc(=O)c2ccc3c(c2o1)[C@@H](OC(=O)c1ccc(OC)cc1)[C@@H](OC(=O)c1ccc(OC)cc1)C(C)(C)O3` are 257, 9 µg/mL (≈ 16.1 µM) and “Active”.
`CCc1cc(=O)c2ccc3c(c2o1)[C@@H](OC(=O)c1cccc(C#N)c1)[C@@H](OC(=O)c1cccc(C#N)c1)C(C)(C)O3`: the fold change (FC) in assay [1] came to 160. The GI50 in assay [2] was > 2.5 µg/mL.
Regarding `CCc1cc(=O)c2ccc3c(c2o1)[C@@H](OC(=O)c1ccccc1OC)[C@@H](OC(=O)c1ccccc1OC)C(C)(C)O3`, in assay [1], the fold change (FC) worked out at 28.1. In addition, in assay [2], the GI50 was > 31.5 µg/mL.
The corresponding values for `CCc1cc(=O)c2ccc3c(c2o1)[C@@H](OC(=O)c1ccccc1)[C@@H](OC(=O)c1ccccc1)C(C)(C)O3` are < 12.2 and 8.79 µg/mL (≈ 17.6 µM).
The corresponding values for `CCc1cc(=O)c2ccc3c(c2o1)[C@@H](OC(=O)CCc1ccccc1)[C@@H](OC(=O)CCc1ccccc1)C(C)(C)O3` are 106 and 10.1 µg/mL (≈ 18.2 µM).
For `CCc1cc(=O)c2ccc3c(c2o1)[C@@H](OC(=O)c1cccc(C(F)(F)F)c1)[C@@H](OC(=O)c1cccc(C(F)(F)F)c1)C(C)(C)O3`, the fold change (FC) in assay [1] is < 12.2. In assay [2], the GI50 is > 31.5 µg/mL.
The corresponding values for `CCc1cc(=O)c2ccc3c(c2o1)[C@@H](OC(=O)C1CCCCC1)[C@@H](OC(=O)C1CCCCC1)C(C)(C)O3` are < 12.2 and > 20 µg/mL.
The corresponding values for `CCc1cc(=O)c2ccc3c(c2o1)[C@@H](OC(=O)Cc1ccc(OC)cc1)[C@@H](OC(=O)Cc1ccc(OC)cc1)C(C)(C)O3` are 34.4 and 13.3 µg/mL (≈ 22.7 µM).
The corresponding values for `CCc1ccc(C(=O)O[C@@H]2c3c(ccc4c(=O)cc(CC)oc34)OC(C)(C)[C@@H]2OC(=O)c2ccc(CC)cc2)cc1` are 20.3 and > 13.6 µg/mL.
`CCc1cc(=O)c2ccc3c(c2o1)[C@@H](OC(=O)N1CCCCC1)[C@@H](OC(=O)N1CCCCC1)C(C)(C)O3`: the fold change (FC) in assay [1] was found to be 22.2. Further, in assay [2], the GI50 is > 20 µg/mL.
The corresponding values for `CCc1cc(=O)c2ccc3c(c2o1)[C@@H](OC(=O)c1ccc(C(F)(F)F)cc1)[C@@H](OC(=O)c1ccc(C(F)(F)F)cc1)C(C)(C)O3` are 16.3 and > 31.5 µg/mL.
As for `COc1ccc(CCN(C)CCCC(C#N)(c2ccc(OC)c(OC)c2)C(C)C)cc1OC` (configuration not stated) [VERAPAMIL], the fold change (FC) in assay [1] was 141. In addition, the GI50 in assay [2] was > 31.5 µg/mL.
The corresponding values for `CCc1cc(=O)c2ccc3c(c2o1)[C@@H](OC(=O)c1ccc([N+](=O)[O-])cc1)[C@@H](OC(=O)c1ccc([N+](=O)[O-])cc1)C(C)(C)O3` are 203 and > 34 µg/mL.
The corresponding values for `CCc1cc(=O)c2ccc3c(c2o1)[C@@H](OC(=O)N1CCCC1)[C@@H](OC(=O)N1CCCC1)C(C)(C)O3` are 24.9 and > 20 µg/mL.
The corresponding values for `CCc1cc(=O)c2ccc3c(c2o1)[C@@H](OC(=O)c1cccc(OC)c1)[C@@H](OC(=O)c1cccc(OC)c1)C(C)(C)O3` are 27.1 and > 35.8 µg/mL.
As to `CCc1cc(=O)c2ccc3c(c2o1)[C@@H](OC(=O)/C=C/c1ccccc1)[C@@H](OC(=O)/C=C/c1ccccc1)C(C)(C)O3`, the fold change (FC) in assay [1] turned out to be 222. It took 9.44 µg/mL (≈ 17.1 µM) to inhibit growth in assay [2] by half (GI50).
The corresponding values for `CCc1cc(=O)c2ccc3c(c2o1)[C@@H](OC(=O)/C=C/c1ccc(OC)cc1)[C@@H](OC(=O)/C=C/c1ccc(OC)cc1)C(C)(C)O3` are 287 and > 36.4 µg/mL.
